Data reported in PMC4263960 (Pediatric blood & cancer, 2013).

Key:
CHLA-266 cell line = assay: DIMSCAN in vitro cytotoxicity testing, CHLA-266; assay type: cell-based; details: Homo sapiens, CHLA-266, 96 h, read-out: rIC50
Procedure, shortened: (§1)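 Test compound incubated with cells of a 24-line pediatric cancer panel for 96 h at 0.1 nM to 1 μM, then assessed by DIMSCAN. Relative IC50 (rIC50) derived per line. Panel comparison value is the panel rIC50 divided by the rIC50 of each cell line.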

[1] = system: D456 glioblastoma xenograft; assay: PPTP in vivo xenograft testing, D456; parameters: species or system mice
Ramos-RA1 cell line = assay: DIMSCAN in vitro cytotoxicity testing, Ramos-RA1; assay type: cell-based
Procedure, shortened: as §1

CHLA-136 cell line = assay: DIMSCAN in vitro cytotoxicity testing, CHLA-136; assay type: cell-based
Procedure, shortened: as §1

BT-12 cell line = assay: DIMSCAN in vitro cytotoxicity testing, BT-12; assay type: cell-based
Procedure, shortened: as §1

[2] = system: NB-EBc1 neuroblastoma xenograft; assay: PPTP in vivo xenograft testing, NB-EBc1; parameters: species or system mice
RD cell line = assay: DIMSCAN in vitro cytotoxicity testing, RD; assay type: cell-based
Procedure, shortened: as §1

[3] = system: ALL-7 ALL B-precursor xenograft; assay: PPTP in vivo xenograft testing, ALL-7; parameters: species or system mice
[4] = system: Rh28 ALV rhabdomyosarcoma xenograft; assay: PPTP in vivo xenograft testing, Rh28; parameters: species or system mice
TC-71 cell line = assay: DIMSCAN in vitro cytotoxicity testing, TC-71; assay type: cell-based
Procedure, shortened: as §1

KT-16 rhabdoid xenograft = assay: PPTP in vivo xenograft testing, KT-16; parameters: species or system mice
[5] = system: NB-1771 neuroblastoma xenograft; assay: PPTP in vivo xenograft testing, NB-1771; parameters: species or system mice
[6] = 1 mg/kg IP Q4Dx3 repeated at Day 21
[7] = NB-EBc1, 1 mg/kg IP Q4Dx3 repeated at Day 21

## C=C1C[C@@H]2CC[C@@]34C[C@H]5O[C@H]6[C@@H](O3)[C@H]3O[C@H](CC[C@@H]3O[C@H]6[C@H]5O4)CC(=O)C[C@@H]3[C@@H](OC)[C@@H](C[C@H](O)CN)O[C@H]3C[C@H]3O[C@@H](CC[C@@H]1O2)C[C@@H](C)C3=C [Eribulin]
CHLA-266 cell line
  IC50: 0.38 nM
[1]; 1 mg/kg IP
  EFS activity: Int (Intermediate activity = criteria (a) and (b) above, but not having a net reduction in median tumor volume for treated animals at the end of the study)
  Response activity: Int (intermediate activity by a score of ≥2 but <6)
  T/C volume activity: Low (Low activity = T/C >0.45)
[1]; [6]
  EFS T/C: 3.4
  Median final RTV (CD45%): >4
  Time to event: 19.8
[1]; 1 mg/kg IP, Day 21 or earlier
  Tumor volume T/C: 1.00
Ramos-RA1 cell line; 96 h, read-out: rIC50
  IC50: < 0.1 nM
Ramos-RA1 cell line; Ramos-RA1
  Panel rIC50/Line rIC50: >2.74
  Relative in/out%: −100%
  Ymin % (observed): 0.00%
CHLA-136 cell line; 96 h, read-out: rIC50
  IC50: 2.37 nM
CHLA-136 cell line; CHLA-136
  Panel rIC50/Line rIC50: 0.11
  Relative in/out%: −65%
  Ymin % (observed): 9.96%
BT-12 cell line; BT-12
  Panel rIC50/Line rIC50: 1.83
  Relative in/out%: −74%
  Ymin % (observed): 2.12%
BT-12 cell line; Homo sapiens, BT-12, 96 h, read-out: rIC50
  IC50: 0.15 nM
[2]; NB-EBc1, 1 mg/kg IP
  EFS activity: Low (Low activity = EFS T/C <2)
  Response activity: Low (low activity by a score of <2)
  T/C volume activity: Low (Low activity = T/C >0.45)
[2]; [7]
  EFS T/C: 1.1
  Median final RTV (CD45%): >4
  Time to event: 4.5
[2]; NB-EBc1, 1 mg/kg IP, Day 21 or earlier
  Tumor volume T/C: 0.82
[2]; NB-EBc1 neuroblastoma xenograft
  objective response: not responsive
RD cell line
  Panel rIC50/Line rIC50: 1.92
  Relative in/out%: −18%
  Ymin % (observed): 4.49%
RD cell line; Homo sapiens, 96 h, read-out: rIC50
  IC50: 0.14 nM
[3]; 1.5 mg/kg IP
  EFS activity: Int (Intermediate activity = criteria (a) and (b) above, but not having a net reduction in median tumor volume for treated animals at the end of the study)
  Response activity: High (A high level of activity is indicated by a score of 6 or more)
[3]; 1.5 mg/kg IP Q4Dx3 repeated at Day 21
  EFS T/C: >4.4
[3]; CD45%, 1.5 mg/kg IP
  Median final RTV (CD45%): 3.0%
[4]; 1 mg/kg IP
  EFS activity: High (High activity requires: (a) an EFS T/C >2; (b) a significant difference in EFS distributions, and (c) a net reduction in median tumor volume for animals in the treated group at the end of treatment as compared to at treatment initiation)
  Response activity: High (A high level of activity is indicated by a score of 6 or more)
  T/C volume activity: Int (Intermediate activity = T/C ≤0.45 but >0.15)
[4]; [6]
  EFS T/C: >2.4
  Median final RTV (CD45%): 0.0
[4]; 1 mg/kg IP, Day 21 or earlier
  Tumor volume T/C: 0.29
TC-71 cell line; TC-71
  Panel rIC50/Line rIC50: 2.45
  Relative in/out%: −99%
  Ymin % (observed): 0.01%
TC-71 cell line; TC-71, 96 h, read-out: rIC50
  IC50: 0.11 nM
KT-16 rhabdoid xenograft; 1 mg/kg IP
  EFS activity: Low (Low activity = EFS T/C <2)
  Response activity: Low (low activity by a score of <2)
  T/C volume activity: Low (Low activity = T/C >0.45)
KT-16 rhabdoid xenograft; [6]
  EFS T/C: 1.1
  Median final RTV (CD45%): >4
  Time to event: 12.1
KT-16 rhabdoid xenograft; 1 mg/kg IP, Day 21 or earlier
  Tumor volume T/C: 0.76
[5]; 1 mg/kg IP
  EFS activity: Low (Low activity = EFS T/C <2)
  Response activity: Int (intermediate activity by a score of ≥2 but <6)
  T/C volume activity: Low (Low activity = T/C >0.45)
[5]; [6]
  EFS T/C: 2.0
  Median final RTV (CD45%): >4
  Time to event: 14.8
[5]; 1 mg/kg IP, Day 21 or earlier
  Tumor volume T/C: 0.56
